Results on 21 compounds are retold here after ChEMBL document CHEMBL1136332, “Structure-activity relationship of triaryl propionic acid analogues on the human EP3 prostanoid receptor” (Bioorg Med Chem Lett, 2003).

SMILES strings stand for the structures.

Assay [1] addresses T1, Prostaglandin E2 receptor EP1 subtype (Homo sapiens, UniProt P34995).
T1 sequence (P34995 whole entry): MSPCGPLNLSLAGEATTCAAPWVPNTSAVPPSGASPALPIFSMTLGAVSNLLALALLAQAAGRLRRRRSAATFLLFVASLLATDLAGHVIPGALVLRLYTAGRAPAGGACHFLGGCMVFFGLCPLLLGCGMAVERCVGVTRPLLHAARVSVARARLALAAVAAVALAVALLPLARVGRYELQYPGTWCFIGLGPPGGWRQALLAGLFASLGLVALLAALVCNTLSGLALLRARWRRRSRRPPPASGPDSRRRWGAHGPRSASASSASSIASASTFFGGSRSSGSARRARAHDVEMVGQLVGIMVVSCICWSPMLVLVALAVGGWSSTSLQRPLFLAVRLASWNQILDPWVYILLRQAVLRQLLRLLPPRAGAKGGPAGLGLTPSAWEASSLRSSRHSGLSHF
Put plainly: Affinity at human Prostanoid EP1 receptor in the human embryonic kidney (HEK) 293 cell line. Type of assay: cell-based, HEK293.

Assay [2] deals with Prostaglandin E2 receptor EP2 subtype (Homo sapiens, UniProt P43116). Put plainly: Affinity at human Prostanoid EP2 receptor in the human embryonic kidney (HEK) 293 cell line. Type of assay: cell-based, HEK293.
Chain of Prostaglandin E2 receptor EP2 subtype (P43116 whole entry): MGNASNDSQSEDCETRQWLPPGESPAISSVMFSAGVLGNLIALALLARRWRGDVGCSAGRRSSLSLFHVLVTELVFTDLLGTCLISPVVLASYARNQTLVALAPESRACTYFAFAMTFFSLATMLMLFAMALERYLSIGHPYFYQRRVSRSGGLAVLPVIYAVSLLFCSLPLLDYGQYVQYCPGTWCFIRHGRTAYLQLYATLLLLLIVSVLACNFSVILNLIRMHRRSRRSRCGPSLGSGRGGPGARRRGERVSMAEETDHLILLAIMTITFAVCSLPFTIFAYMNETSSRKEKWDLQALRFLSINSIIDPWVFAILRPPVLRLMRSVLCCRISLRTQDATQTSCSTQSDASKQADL
In assay [3] the target is T2, Prostaglandin E2 receptor EP3 subtype (Homo sapiens, UniProt P43115).
T2 sequence (P43115 whole entry): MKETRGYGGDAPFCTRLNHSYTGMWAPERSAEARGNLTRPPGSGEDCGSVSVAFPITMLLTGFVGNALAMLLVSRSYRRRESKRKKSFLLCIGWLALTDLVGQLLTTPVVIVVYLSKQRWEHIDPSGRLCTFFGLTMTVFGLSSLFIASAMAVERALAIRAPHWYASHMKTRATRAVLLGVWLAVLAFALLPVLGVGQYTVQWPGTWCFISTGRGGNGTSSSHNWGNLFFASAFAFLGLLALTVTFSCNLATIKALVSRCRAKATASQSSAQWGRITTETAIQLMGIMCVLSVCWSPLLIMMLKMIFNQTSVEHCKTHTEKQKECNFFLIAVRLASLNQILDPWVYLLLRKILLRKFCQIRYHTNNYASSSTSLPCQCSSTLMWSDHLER
The experiment in a line: Affinity at human Prostanoid EP3 receptor in the human embryonic kidney (HEK) 293 cell line. Type of assay: cell-based, HEK293.

In assay [4] the target is Prostaglandin E2 receptor EP4 subtype (Homo sapiens, UniProt P35408). Put plainly: Affinity at human Prostanoid EP4 receptor in the human embryonic kidney (HEK) 293 cell line. The class given is cell-based, HEK293.
Chain of Prostaglandin E2 receptor EP4 subtype (P35408 whole entry): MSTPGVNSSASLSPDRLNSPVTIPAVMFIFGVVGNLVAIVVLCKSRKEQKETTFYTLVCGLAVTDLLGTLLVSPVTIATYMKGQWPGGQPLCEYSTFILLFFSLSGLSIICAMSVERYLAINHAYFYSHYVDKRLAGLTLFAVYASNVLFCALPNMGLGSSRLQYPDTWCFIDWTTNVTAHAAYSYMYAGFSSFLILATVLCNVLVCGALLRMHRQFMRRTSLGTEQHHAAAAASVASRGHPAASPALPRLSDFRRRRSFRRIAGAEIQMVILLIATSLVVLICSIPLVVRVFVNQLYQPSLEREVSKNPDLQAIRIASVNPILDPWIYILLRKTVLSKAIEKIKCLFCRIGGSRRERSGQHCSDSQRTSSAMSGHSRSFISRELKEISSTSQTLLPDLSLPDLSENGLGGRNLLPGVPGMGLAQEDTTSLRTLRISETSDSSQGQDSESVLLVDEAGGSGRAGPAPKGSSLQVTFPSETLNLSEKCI
In a further assay the target is T3, Thromboxane A2 receptor (Homo sapiens, UniProt P21731).
T3 sequence (P21731 whole entry): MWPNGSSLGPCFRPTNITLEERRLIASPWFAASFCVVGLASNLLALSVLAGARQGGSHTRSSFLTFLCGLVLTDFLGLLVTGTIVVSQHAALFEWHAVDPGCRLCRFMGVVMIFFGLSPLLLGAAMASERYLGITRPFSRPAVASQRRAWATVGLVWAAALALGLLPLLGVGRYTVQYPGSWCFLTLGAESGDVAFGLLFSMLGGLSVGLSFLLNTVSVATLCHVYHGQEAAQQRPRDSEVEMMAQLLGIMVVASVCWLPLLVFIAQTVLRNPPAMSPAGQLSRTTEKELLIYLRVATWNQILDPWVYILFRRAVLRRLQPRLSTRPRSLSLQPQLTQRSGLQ
The experiment in a line: Ability to inhibit the binding of human Thromboxane A2 receptor to TXA2.

In assay [5] the target is T4, Prostaglandin E2 receptor EP3 subtype (Homo sapiens) (UniProt P43115).
T4 sequence (whole entry): T2 sequence (P43115 whole entry)
The experiment in a line: Ability to inhibit the binding of human Prostanoid EP3 receptor to PGE-2 using EP3 functional assay. The gist of the method:
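HEL 92.1.7 human erythroleukemia cells, which endogenously express EP3, at 2×10⁵ cells per incubation in HBSS with RO-20174 and forskolin. Antagonist (0–3×10⁻⁶ M, 0.5% DMSO final) preincubated 10 min at 37 °C. Sulprostone (0–3×10⁻⁵ M) was then added as agonist for 10 min at 37 °C. The reaction was stopped by 3 min boiling, and cAMP was read by SPA.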

Assay [6] has as its target Prostaglandin D2 receptor DP (human) (UniProt Q13258). The experiment in a line: Ability to inhibit the binding of human DP receptor to PGD-2.
The target of a further assay is Prostacyclin receptor (Homo sapiens, UniProt P43119). The experiment in a line: Ability to inhibit the binding of human IP receptor to Prostaglandin I2 receptor.
Chain of Prostacyclin receptor (P43119 whole entry): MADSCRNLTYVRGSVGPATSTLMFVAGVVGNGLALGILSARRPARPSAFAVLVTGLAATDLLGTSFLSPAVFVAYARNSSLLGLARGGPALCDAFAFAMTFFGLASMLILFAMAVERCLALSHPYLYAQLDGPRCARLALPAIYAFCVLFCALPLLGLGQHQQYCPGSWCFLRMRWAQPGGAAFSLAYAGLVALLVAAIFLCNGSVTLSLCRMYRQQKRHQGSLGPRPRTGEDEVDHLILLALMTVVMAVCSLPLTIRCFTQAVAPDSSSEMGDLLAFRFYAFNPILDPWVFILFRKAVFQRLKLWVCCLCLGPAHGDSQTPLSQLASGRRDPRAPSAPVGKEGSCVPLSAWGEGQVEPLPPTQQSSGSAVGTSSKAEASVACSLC
Assay [7] concerns the target Prostaglandin F2-alpha receptor (Homo sapiens, UniProt P43088). Put plainly: Ability to inhibit the binding of human FP receptor to PGD-2.

Chain of Prostaglandin D2 receptor DP (human) (Q13258 whole entry, looked up): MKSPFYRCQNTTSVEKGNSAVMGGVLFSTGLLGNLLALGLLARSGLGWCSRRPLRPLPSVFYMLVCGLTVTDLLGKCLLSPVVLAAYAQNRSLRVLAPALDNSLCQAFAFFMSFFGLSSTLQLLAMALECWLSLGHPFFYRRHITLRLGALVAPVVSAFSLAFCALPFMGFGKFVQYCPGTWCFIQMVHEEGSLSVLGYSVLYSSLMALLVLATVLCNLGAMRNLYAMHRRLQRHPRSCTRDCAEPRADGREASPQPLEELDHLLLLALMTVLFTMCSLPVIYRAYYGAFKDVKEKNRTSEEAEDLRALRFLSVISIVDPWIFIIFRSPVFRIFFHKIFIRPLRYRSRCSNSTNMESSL
Chain of Prostaglandin F2-alpha receptor (P43088 whole entry): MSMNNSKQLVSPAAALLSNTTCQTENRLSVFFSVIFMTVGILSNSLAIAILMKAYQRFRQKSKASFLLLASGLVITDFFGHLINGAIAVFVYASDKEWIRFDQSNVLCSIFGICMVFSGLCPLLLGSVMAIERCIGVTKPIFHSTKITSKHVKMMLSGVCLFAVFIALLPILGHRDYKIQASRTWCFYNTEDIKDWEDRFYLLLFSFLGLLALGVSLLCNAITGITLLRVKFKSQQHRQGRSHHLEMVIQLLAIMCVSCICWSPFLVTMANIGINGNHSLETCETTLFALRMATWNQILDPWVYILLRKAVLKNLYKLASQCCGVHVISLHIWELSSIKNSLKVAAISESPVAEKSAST

One may read the Ki as the dissociation constant of the complex between target and ligand, obtained from inhibition or displacement. A higher Ki goes with weaker binding. As for `Cc1cccc(/C=C/Cc2ccccc2/C=C/C(=O)O)c1OCc1ccccc1`, the Ki in assay [1] was found to be 12 µM; in assay [2], 8.1 µM; in [3], 0.007 µM; in assay [4] it was 1.9 µM.
In the case of `CC(Cc1ccccc1-c1csc(-c2ccccc2OCc2ccccc2)c1)C(=O)O` (configuration not stated), the Ki in assay [1] was determined as 13 µM; in assay [2], 5.5 µM; in assay [3], 0.46 µM; in [4], 0.98 µM.
As to `O=C(O)CCc1ccccc1-c1cccc(-c2ccccc2OCc2c(Cl)cccc2Cl)c1`, the inhibitory constant (Ki) was found to be 1.1 µM in [1], 4.6 µM in assay [2], 0.021 µM in [3] and 1.1 µM in [4].
Take `O=C(O)CCc1ccccc1-c1cccc(-c2ccccc2OCc2ccccc2)c1`: the Ki worked out at 8.3 µM in assay [1], 3.7 µM in assay [2], 0.055 µM in [3] and 1.8 µM in assay [4].
For `O=C(O)Cc1ccccc1-c1cccc(-c2ccccc2OCc2ccccc2)c1`, the inhibition constant (Ki) in [1] came to 9.3 µM; in [2], 3.6 µM; in assay [3], 1.7 µM; in assay [4], 1.1 µM.
As for `O=C(O)CCc1ccccc1-c1csc(-c2ccccc2OCc2ccccc2)c1`, the Ki was 17.8 µM in assay [1], 2.5 µM in [2], 0.023 µM in assay [3] and 0.65 µM in assay [4].
In the case of `CC(CC(=O)O)c1ccccc1-c1csc(-c2ccccc2OCc2ccccc2)c1` (configuration not stated), the Ki in assay [1] stood at 35 µM; in assay [2], 4.6 µM; in assay [3], 0.035 µM; in [4], 1.1 µM.
The corresponding values for `O=C(O)CCc1ccccc1-c1cccc(-c2ccccc2)c1` are 34 µM, 8.1 µM, 0.75 µM and 6 µM.
Regarding `O=C(O)/C=C/c1ccccc1-c1cccc(-c2ccccc2OCc2ccccc2)c1`, the Ki in assay [1] was 72 µM; in assay [2] it was 0.83 µM; in assay [3], 0.084 µM; in [4] it was 1.7 µM.
Take `O=C(O)CCCc1ccccc1-c1cccc(-c2ccccc2OCc2ccccc2)c1`: the Ki in assay [1] was determined as 11.9 µM; in assay [2], 3.5 µM; in [3] it was 0.59 µM; in assay [4], 2 µM.
The corresponding values for `O=C(O)c1ccc(CCCc2ccccc2OCc2ccccc2)cc1` are 0.23 µM, 0.15 µM, 2.3 µM and 0.44 µM.
For `O=C(CCc1ccccc1-c1cccc(-c2ccccc2OCc2ccccc2)c1)NS(=O)(=O)c1cccs1`, the Ki in assay [1] is 2.6 µM; in assay [2] it was 1.6 µM; in assay [3] it was 0.016 µM; in assay [4] it was 1.7 µM.
On to `O=C(O)CNc1ccccc1-c1csc(-c2ccccc2OCc2ccccc2)c1`, for which the Ki in assay [1] was 85 µM; in assay [2], 2.5 µM; in assay [3], 0.052 µM; in assay [4] it was 0.46 µM.
Turning to `O=C(O)/C=C/c1ccccc1-c1ccc(Cl)c(Cl)c1`, the Ki in assay [1] was 10 µM; in assay [2], 7.5 µM; in assay [3] it was 1.6 µM; in [4], above 10 µM.
The like results for `O=C(O)CCc1ccccc1-c1cccc(-c2ccccc2COc2ccccc2)c1` were, in that order, 9.5 µM, 2.9 µM, 0.089 µM and 1 µM.
As to `O=C(O)C1CC1c1ccccc1-c1csc(-c2ccccc2OCc2ccccc2)c1` (configuration not stated), the Ki on Thromboxane A2 receptor worked out at 0.4 µM; in [1], 48 µM; in assay [2] it was 2.3 µM; in assay [6] it was 0.12 µM; in assay [3] it was 0.003 µM; on Prostacyclin receptor, 0.71 µM. Further, the results for the Ki in assay [4] and in assay [7] were 0.3 µM and 22 µM, respectively. In addition, the Kb in [5] amounted to 0.0058 µM.
For `CC(Cc1ccccc1-c1cccc(-c2ccccc2OCc2ccccc2)c1)C(=O)O` (configuration not stated), the Ki amounted to 8.3 µM in [1], 3.6 µM in assay [2], 0.82 µM in [3] and 1.2 µM in [4].
For the compound `O=C(/C=C/c1ccccc1-c1ccc(Cl)c(Cl)c1)NS(=O)(=O)c1cccs1`, the inhibition constant (Ki) in assay [1] turned out to be 8.1 µM; in [2] it was 10 µM.
With `O=C(O)CCc1ccccc1-c1ccc(-c2ccccc2OCc2ccccc2)s1`, the Ki in assay [1] worked out at 27 µM; in assay [2], 4.1 µM; in [3], 0.52 µM; in assay [4], 1.1 µM.
Turning to `O=C(O)CCc1ccccc1-c1cc(-c2ccccc2OCc2ccccc2)cs1`, the Ki in assay [1] was determined as 17.5 µM; in assay [2], 2.9 µM; in assay [3] it was 0.027 µM; in [4], 0.76 µM.
As for `O=C(O)CCc1ccccc1-c1cccc(-c2ccc(OCc3ccccc3)cc2)c1`, the Ki is above 97 µM in assay [1], above 97 µM in [2], 1.5 µM in assay [3] and 21 µM in [4].
